Data on 15 compounds can be found in ChEMBL document CHEMBL3817785, “Synthetic sulfoglycolipids targeting the serine-threonine protein kinase Akt” (Bioorg Med Chem, 2016).

For orientation: inhibition means the share of the control response that was lost under treatment. The term pIC50 denotes the negative decadic logarithm of the IC50, by convention in mol/L.

pIC50: −log10 of the molar value. The source made the active and inactive calls. No cut-off for these calls is given here.

In assay [1] the target is T1, RAC-alpha serine/threonine-protein kinase (Homo sapiens, UniProt P31749). Kind of assay: Inhibition of human Akt1 PH domain using AKTide-2T as substrate at 100 uM by ELISA. The essentials:
(§1)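 Kit ELISA: wells precoated with AKTide-2T; constitutively active human Akt1 (25 m units/well) plus compound in kinase buffer (100 µM final, or 1–250 µM for concentration-response), Mg2+/ATP added. Phospho-substrate detected by HRP anti-phospho-AKTide-2T antibody with TMB, A450.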
On the technique in general: ELISA stands for enzyme-linked immunosorbent assay.

The test system of assay [2] is K1. Kind of assay: (§2) Antiproliferative activity against human K1 cells expressing BRAF V600E/PI3K E542K mutants assessed as cell growth inhibition after 72 hrs by coulter counter method. The class given is functional, cell-based. The essentials: (§3)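 Cells seeded in complete medium in 12-well plates: Nim-1 at 5000 cells/cm² and TPC-1 at 3000 cells/cm², both in DMEM + 10% FBS; K1 at 4000 cells/cm² in DMEM:Ham's F12:MCDB 105 (2:1:1) + 20% serum; 37 °C, 5% CO2. Next day, exposed to increasing concentrations or DMSO (0.5% final) for 72 h. Cells trypsinized and Coulter-counted; survival as % of untreated, duplicates; IC50 = 50% growth inhibition.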

The target in assay [3] is RAC-alpha serine/threonine-protein kinase (Mus musculus) (UniProt P31750). Put plainly: Inhibition of serum-stimulated Akt phosphorylation in mouse NIH/3T3-K-RAS cells at 100 uM pretreated for 1 hr followed by serum addition for 30 mins by Western blot analysis. Format: cell-based. The essentials: (§4)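 K-ras-transformed NIH 3T3 cells (DMEM, 10% NBCS, 37 °C) plated at 3 x 10⁵ cells/mL, starved 16 h in 0.5% serum, pretreated 1 h with compound at 100 µM or DMSO, then stimulated with 10% serum for 30 min. Lysates (15 µg) on 8% SDS-PAGE, probed for phospho-Akt Ser473, reprobed for total Akt, actin loading control; ECL; densitometry from three experiments.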
Chain of RAC-alpha serine/threonine-protein kinase (Mus musculus) (P31750 whole entry): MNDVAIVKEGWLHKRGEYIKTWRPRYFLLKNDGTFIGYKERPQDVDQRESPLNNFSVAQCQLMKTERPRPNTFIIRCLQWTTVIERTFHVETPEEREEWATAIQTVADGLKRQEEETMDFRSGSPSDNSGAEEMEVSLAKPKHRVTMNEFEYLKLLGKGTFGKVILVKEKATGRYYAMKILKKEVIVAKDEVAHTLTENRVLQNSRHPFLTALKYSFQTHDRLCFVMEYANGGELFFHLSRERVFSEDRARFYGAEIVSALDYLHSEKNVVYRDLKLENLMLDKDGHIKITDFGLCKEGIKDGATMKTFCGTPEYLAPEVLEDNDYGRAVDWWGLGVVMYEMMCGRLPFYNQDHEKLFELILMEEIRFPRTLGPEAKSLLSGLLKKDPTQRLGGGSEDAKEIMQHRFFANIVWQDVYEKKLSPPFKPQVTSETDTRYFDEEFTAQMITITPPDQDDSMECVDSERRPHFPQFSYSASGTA
For orientation: In western blotting, separated proteins are transferred to a membrane and probed.

For assay [4] the target is unchanged. Put plainly: Inhibition of Akt phosphorylation in mouse NIH/3T3-K-RAS cells at 100 uM pretreated for 1 hr by Western blot analysis. Format: cell-based. In short, it runs like this: as §4
Assay [5] is filed under the species Homo sapiens. Kind of assay: (§5) Antiproliferative activity against PTEN-deficient human Nim1 cells expressing BRAF V600E mutant assessed as cell growth inhibition after 72 hrs by coulter counter method. The class given is functional. In short, it runs like this: as §3
Assay [6] concerns TPC1. Put plainly: Antiproliferative activity against human TPC1 cells harboring RET/PTC-1 rearrangement assessed as cell growth inhibition after 72 hrs by coulter counter method. Format: functional, cell-based. In short, it runs like this:
as §3

Assay [7] concerns IGROV-1. Kind of assay: (§6) Antiproliferative activity against human IGROV1 cells assessed as cell growth inhibition after 24 hrs by coulter counter method. The class given is functional, cell-based. In short, it runs like this:
(§7)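 Seeded at 5000 cells/cm² in complete RPMI (10% serum), 37 °C, 5% CO2; next day serum-starved and drug-treated for 24 h, then complete medium restored for a further 48 h. Cells trypsinized and counted by Coulter counter 72 h after treatment start; survival vs untreated; IC50 = concentration inhibiting proliferation by 50%; duplicates, two independent experiments, mean ± SEM.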

A short description of assay [8]: as §2. Format: functional, cell-based. Particulars: K1, 72 h. The essentials:
as §3

Assay [9] is described as follows: as §5. The class given is functional. In short, it runs like this: as §3
Assay [10] is described as follows: as §6. The class given is functional, cell-based. The note with it: IGROV-1, 24 h. In short, it runs like this:
as §7

For assay [11], the target named is T1, RAC-alpha serine/threonine-protein kinase. Put plainly: Inhibition of Akt in human IGROV1 cells assessed as reduction in GSK3alpha phosphorylation at Ser21 at 3 uM after 24 hrs by Western blot analysis. Format: cell-based. Particulars: IGROV-1. In short, it runs like this: (§8)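 Seeded in complete RPMI; 24 h later serum-starved and exposed to drug or vehicle for 24 h; total protein extracted and immunoblotted for serine-phosphorylated GSK-3α, GSK-3β and BAD.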

The target is the same in assay [12]. Kind of assay: Inhibition of Akt in human IGROV1 cells assessed as reduction in BAD phosphorylation at Ser136 at 3 uM after 24 hrs by Western blot analysis. Format: cell-based. The note with it: IGROV-1. The essentials:
as §8

The nature of assay [13]: Antiproliferative activity against human K1 cells expressing BRAF V600E/PI3K E542K mutants assessed as cell growth inhibition at 50 uM after 72 hrs by coulter counter method relative to control. Particulars: K1, 72 h, read-out: GI. The class given is functional. In short, it runs like this: (§9)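 Cells plated in complete medium (TPC-1 3000 cells/cm², DMEM + 10% FBS; K1 4000 cells/cm², DMEM:Ham's F12:MCDB 105 2:1:1 + 20% serum), 37 °C, 5% CO2. Next day exposed to drug or DMSO (0.5% final) for 72 h; trypsinized, Coulter counted; % survival vs untreated; duplicates, two independent experiments, mean ± SEM; Student's two-tailed t test.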

Assay [14] deals with TPC1. Put plainly: Antiproliferative activity against human TPC1 cells harboring RET/PTC-1 rearrangement assessed as cell growth inhibition at 50 uM after 72 hrs by coulter counter method relative to control. The class given is functional. The note with it: TPC1, 72 h, read-out: GI. The essentials:
as §9

Assay [15] deals with K1. Put plainly: Cytotoxicity against human K1 cells expressing BRAF V600E/PI3K E542K mutants assessed as vacuolated and granulated cytoplasm at 50 uM after 72 hrs by coulter counter method. Format: functional, cell-based.
Assay [16] concerns the target T1, RAC-alpha serine/threonine-protein kinase. Kind of assay: Inhibition of human Akt1 PH domain using AKTide-2T as substrate by ELISA. In short, it runs like this: as §1
For assay [17] the target is unchanged. Put plainly: Inhibition of Akt in human IGROV1 cells assessed as reduction in GSK3beta phosphorylation at Ser9 at 3 uM after 24 hrs by Western blot analysis. The class given is cell-based. Particulars: IGROV-1. In short, it runs like this:
as §8

For assay [18] the target is unchanged. The note with it: IGROV-1, 3 to 10 uM.
Assay [19] shares this target. Particulars: IGROV-1, 3 to 10 uM. The source holds these as a separate data set.
Assay [20] shares this target. Particulars: IGROV-1, 3 to 10 uM. The source holds these as a separate data set.
Assay [21] shares this target. The note with it: 1 uM.

T1 sequence (P31749 whole entry, the tested form may be a part): as the sequence (P31750 whole entry) above, with N2S, S50A, A100T, R112K, T117E, T389K, N410G, D415H counted along it

The compound `CCCCCCCCO[C@@H]1O[C@H](CS(=O)(=O)O)[C@@H](O)[C@H](O)[C@H]1O` displayed an inhibition in assay [1] of 14%. The “growth inhibition (GI)” value in assay [2], in [5], in assay [6] and in assay [7] was “inactive” throughout. Also, the inhibition entry in [3] and in assay [4] was “inactive” each time.
For `CCCCCCCCCCCC(=O)OCC(CO)O[C@@H]1O[C@H](CS(=O)(=O)O)[C@@H](O)[C@H](O)[C@H]1O` (some centres not stated), the inhibition in [1] came to 31%.
As to `O=S(=O)(O)C[C@H]1O[C@@H](OC(CO)CO)[C@H](O)[C@@H](O)[C@@H]1O`, in [1], the inhibition stood at 13%.
On the same count and under the same terms, with `CO[C@@H]1O[C@H](CS(=O)(=O)O)[C@@H](O)[C@H](O)[C@H]1O` the figure was 28%.
For the compound `CCCCCCCCCCCC(=O)OCC(COC(=O)CCCCCCCCCCC)O[C@@H]1O[C@H](CS(=O)(=O)O)[C@@H](O)[C@H](O)[C@H]1O`, in assay [1], the inhibition was determined as 77%.
In the case of `O=c1[nH]c2ccccc2n1C1CCN(Cc2ccc(-c3nc4cc5nc[nH]c5cc4nc3-c3ccccc3)cc2)CC1`, the negative logarithm of the IC50 (pIC50) was 5.00 in [8]; 5.52 in assay [9]; 4.96 in [6] (TPC1, 72 h); 6.52 in assay [10].
For `CCCCCCCCCCCCCCCCCC(=O)OCC(CO)O[C@@H]1O[C@H](CS(=O)(=O)O)[C@@H](O)[C@H](O)[C@H]1O` (some centres not stated), the inhibition result in [11], in [12], in assay [4] and in assay [17] was “Active” in each case. Besides, the inhibition in assay [1] was 86%; in [3] it was 40%; in assay [16], “Dose-dependent effect”. For the same compound, the “growth inhibition (GI)” value in assay [2], in assay [5] and in [6] was “Dose-dependent effect” throughout. Besides, the inhibition of growth at 50 µM in assay [13] and in assay [14] was 30% in each case. For the same compound, the outcome in assay [15] was Active. The pIC50 is 4.50 in assay [16] and 5.70 in [10].
`CCCCCC(=O)OCC(CO)O[C@@H]1O[C@H](CS(=O)(=O)O)[C@@H](O)[C@H](O)[C@H]1O` (some centres not stated): in [1], the inhibition worked out at 18%.
In assay [1], `CCCCCCCCO[C@@H]1O[C@H](CN)[C@@H](O)[C@H](O)[C@H]1O` gave an inhibition of 6%. Also, the “growth inhibition (GI)” value in [2], in [5], in assay [6] and in [7] was “inactive” in each case. In addition, the inhibition entry in assay [3] and in assay [4] was “inactive” in each case.
For the compound `CCCCCCCCCCCCCCCCCCOP(=O)([O-])OC1CC[N+](C)(C)CC1` [PERIFOSINE], the pIC50 in assay [16] was 4.36.
As to `O=c1[nH]c2ccccc2n1C1CCN(Cc2ccc(-c3nc4cc5[nH]cnc5cc4nc3-c3ccccc3)cc2)CC1`, the inhibition in assay [1] amounted to 89%. For the same compound, the inhibition entry in [18], in [19] and in assay [20] was “Active” in each case.
With `CN[C@@H]1C[C@H]2O[C@@](C)([C@@H]1OC)n1c3ccccc3c3c4c(c5c6ccccc6n2c5c31)C(=O)NC4`, the inhibition entry in assay [21] is “Active”.
Compound `CCCCCC(=O)OCC(COC(=O)CCCCC)O[C@@H]1O[C@H](CS(=O)(=O)O)[C@@H](O)[C@H](O)[C@H]1O` registered an inhibition in assay [1] of 13%.
The same measure, in the same setting: the same measure for `CCCCCCCCCCCCOS(=O)(=O)[O-].[Na+]`: “inactive”; for `CCCCCCCCCCCC(=O)OCC(COC(=O)CCCCCCCCCCC)O[C@@H]1O[C@H](CO)[C@@H](O)[C@H](O)[C@H]1O`: 7%.
